Laboratory results as given in ChEMBL document CHEMBL2311298, “2H-chromene derivatives bearing thiazolidine-2,4-dione, rhodanine or hydantoin moieties as potential anticancer agents” (Eur J Med Chem, 2013).

How the values were obtained:
[1] = test system: A549; assay: Anticancer activity against human A549 cells assessed as cell viability after 72 hrs by MTT reduction assay; type: functional, cell-based; conditions: A549, 72 h
Summary of the method: (§1)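 Cells grown in RPMI 1640 with 10% FBS, 100 units/ml penicillin-G and streptomycin, 37 °C, 5% CO2. A549, MCF-7 and NIH/3T3 grown as monolayers, K562 and MOLT-4 in suspension. Seeding densities (cells/ml): A549 40,000, K562 40,000, MCF-7 30,000, MOLT-4 40,000, NIH/3T3 50,000. Overnight at 37 °C, then 3-4 concentrations added.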

[2] = test system: MOLT-4; assay: Anticancer activity against human MOLT4 cells assessed as cell viability after 72 hrs by MTT reduction assay; type: functional, cell-based; conditions: MOLT-4, 72 h; summary of the method: as §1
[3] = test system: K562; assay: Anticancer activity against human K562 cells assessed as cell viability after 72 hrs by MTT reduction assay; type: functional, cell-based; conditions: K562, 72 h; summary of the method: as §1
[4] = test system: MOLT-4; assay: Anticancer activity against human MOLT4 cells assessed as cell viability at 50 uM after 72 hrs by trypan blue exclusion assay; type: functional; conditions: MOLT-4, 72 h, read-out: Activity
Summary of the method: (§2)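 MOLT-4 cells in RPMI 1640 with 10% FBS, grown in suspension at 37 °C, 5% CO2. Cells exposed for 72 h as in the MTT assay, with each compound at a single concentration. Suspension mixed 1:1 with trypan blue. Clear (viable) and blue cells counted on a hemocytometer. Percent viable cells expressed relative to control wells.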

[5] = test system: MCF7; assay: Anticancer activity against human MCF7 cells assessed as cell viability after 72 hrs by MTT reduction assay; type: functional, cell-based; conditions: MCF7, 72 h; summary of the method: as §1
[6] = test system: NIH3T3; assay: Anticancer activity against mouse NIH/3T3 cells assessed as cell viability after 72 hrs by MTT reduction assay; type: cell-based; conditions: NIH3T3, 72 h; summary of the method: as §1
[7] = test system: MOLT-4; assay: Anticancer activity against human MOLT4 cells assessed as cell viability at 40 uM after 72 hrs by trypan blue exclusion assay; type: functional; conditions: MOLT-4, 72 h, read-out: Activity; summary of the method: as §2
[8] = test system: MOLT-4; assay: Anticancer activity against human MOLT4 cells assessed as cell viability at 75 uM after 72 hrs by trypan blue exclusion assay; type: functional; conditions: MOLT-4, 72 h, read-out: Activity; summary of the method: as §2
[9] = test system: MOLT-4; assay: Anticancer activity against human MOLT4 cells assessed as cell viability at 10 uM after 72 hrs by trypan blue exclusion assay; type: functional; conditions: MOLT-4, 72 h, read-out: Activity; summary of the method: as §2
[10] = test system: MOLT-4; assay: Anticancer activity against human MOLT4 cells assessed as cell viability at 100 uM after 72 hrs by trypan blue exclusion assay; type: functional; conditions: MOLT-4, 72 h, read-out: Activity; summary of the method: as §2
[11] = test system: MOLT-4; assay: Anticancer activity against human MOLT4 cells assessed as cell viability at 20 uM after 72 hrs by trypan blue exclusion assay; type: functional; conditions: MOLT-4, 72 h, read-out: Activity; summary of the method: as §2
[12] = test system: MOLT-4; assay: Anticancer activity against human MOLT4 cells assessed as cell viability at 65 uM after 72 hrs by trypan blue exclusion assay; type: functional; conditions: MOLT-4, 72 h, read-out: Activity; summary of the method: as §2
[13] = test system: MOLT-4; assay: Anticancer activity against human MOLT4 cells assessed as cell viability at 25 uM after 72 hrs by trypan blue exclusion assay; type: functional; conditions: MOLT-4, 72 h, read-out: Activity; summary of the method: as §2

| SMILES | IC50 [1] | IC50 [2] | IC50 [3] | viability at 50 µM [4] | IC50 [5] | IC50 [6] | viability at 40 µM [7] | viability at 75 µM [8] | viability at 10 µM [9] | viability at 100 µM [10] | viability at 20 µM [11] | viability at 65 µM [12] | viability at 25 µM [13] |
| --- | --- | --- | --- | --- | --- | --- | --- | --- | --- | --- | --- | --- | --- |
| O=C1NC(=S)S/C1=C\C1=Cc2ccccc2OC1 | 73.1 µM | 52 µM | 55.3 µM | 49.3% | 68.7 µM | 72.4 µM | – | – | – | – | – | – | – |
| O=C(O)CN1C(=O)/C(=C/C2=Cc3ccccc3OC2)SC1=S | > 100 µM | > 100 µM | > 100 µM | – | > 100 µM | – | – | – | – | – | – | – | – |
| CCN1C(=O)S/C(=C\C2=Cc3ccccc3OC2)C1=O | > 200 µM | > 200 µM | > 200 µM | – | > 200 µM | – | – | – | – | – | – | – | – |
| O=C1NC(=O)/C(=C/C2=Cc3cc(Br)ccc3OC2)S1 | 79.5 µM | 54.7 µM | 49.8 µM | 52.7% | 57.9 µM | 56.5 µM | – | – | – | – | – | – | – |
| O=C1NC(=S)S/C1=C\C1=Cc2cc(Br)ccc2OC1 | 51 µM | 38.2 µM | 33.7 µM | – | 40.4 µM | 27.8 µM | 46.7% | – | – | – | – | – | – |
| O=C1NC(=O)/C(=C/C2=Cc3cc(Br)ccc3OC2)N1 | 19.3 µM | 77.5 µM | 79.3 µM | – | 51 µM | 35.9 µM | – | 60.1% | – | – | – | – | – |
| O=C(O)CN1C(=O)/C(=C/C2=Cc3cc(Br)ccc3OC2)SC1=S | > 25 µM | > 25 µM | > 25 µM | – | > 25 µM | – | – | – | – | – | – | – | – |
| CCN1C(=O)S/C(=C\C2=Cc3cccc(OC)c3OC2)C1=O | > 200 µM | 13.2 µM | 90.4 µM | – | 89.1 µM | 75 µM | – | – | 53.2% | – | – | – | – |
| COc1cccc2c1OCC(/C=C1\SC(=S)N(CC(=O)O)C1=O)=C2 | > 200 µM | > 200 µM | > 200 µM | – | > 200 µM | – | – | – | – | – | – | – | – |
| CN1C(=N)NC(=O)/C1=C/C1=Cc2ccccc2OC1 | 89.4 µM | 72 µM | 96.5 µM | – | 149 µM | 106 µM | – | 49.5% | – | – | – | – | – |
| CN1C(=O)S/C(=C\C2=Cc3ccccc3OC2)C1=O | > 100 µM | > 100 µM | > 100 µM | – | > 100 µM | – | – | – | – | – | – | – | – |
| O=C1NC(=O)/C(=C/C2=Cc3ccccc3OC2)S1 | 192 µM | 101 µM | 98.9 µM | – | 99.4 µM | > 200 µM | – | – | – | 53.4% | – | – | – |
| O=C1NC(=O)/C(=C/C2=Cc3ccccc3OC2)N1 | 29.7 µM | 21.3 µM | 55.7 µM | – | 8.1 µM | 180 µM | – | – | – | – | 53.3% | – | – |
| CC1Oc2ccc(Br)cc2C=C1/C=C1\SC(=O)NC1=O (racemic) | 65.5 µM | 64.5 µM | 77 µM | – | 67.6 µM | 56.2 µM | – | – | – | – | – | 53.3% | – |
| CC1Oc2ccc(Br)cc2C=C1/C=C1\SC(=S)NC1=O (racemic) | 47.5 µM | 20.5 µM | 31.6 µM | – | 19.9 µM | 28.7 µM | – | – | – | – | 53.1% | – | – |
| CC1Oc2ccc(Br)cc2C=C1/C=C1/C(=O)NC(=N)N1C (racemic) | 121 µM | 56.6 µM | 51.8 µM | 54.3% | 84.8 µM | 87.7 µM | – | – | – | – | – | – | – |
| CC1Oc2ccc(Br)cc2C=C1/C=C1\NC(=O)NC1=O (racemic) | 17.5 µM | 24.8 µM | 10.6 µM | – | 15.3 µM | 25.2 µM | – | – | – | – | – | – | 41.3% |
| CC1Oc2ccc(Br)cc2C=C1/C=C1\SC(=O)N(C)C1=O (racemic) | > 50 µM | > 50 µM | > 50 µM | – | > 50 µM | – | – | – | – | – | – | – | – |
| CCN1C(=O)S/C(=C\C2=Cc3cc(Br)ccc3OC2C)C1=O (racemic) | > 100 µM | > 100 µM | > 100 µM | – | > 100 µM | – | – | – | – | – | – | – | – |
| CC1Oc2ccc(Br)cc2C=C1/C=C1\SC(=S)N(CC(=O)O)C1=O (racemic) | > 50 µM | > 50 µM | > 50 µM | – | > 50 µM | – | – | – | – | – | – | – | – |
